Reference: ChEMBL document CHEMBL1144004, “Synthesis of (nor)tropeine (di)esters and allosteric modulation of glycine receptor binding” (Bioorg Med Chem, 2008)

Organism: Rattus norvegicus
Assay: Displacement of [3H]strychnine from Wistar rat glycine receptor in spinal cord membrane
Type: cell membranes
Method in brief: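 Male Wistar rat spinal cord crude synaptic membranes, washed in 50 mM Tris-HCl pH 7.4 and pre-spun in buffer with 200 mM KSCN. Binding in 50 mM Tris-HCl plus 200 mM KSCN with 3 nM [3H]strychnine, 0 °C for 35 min. Duplicate aliquots were vacuum-filtered on GF/B filters and counted by scintillation. Nonspecific binding was taken with 2 mM glycine. Displacement curves were fitted (Eq. 2) for K_A and α; 3–6 experiments.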

First: CN1[C@@H]2CC[C@H]1C[C@H](OC(=O)c1ccc(Cl)nc1)C2
Second: CN1[C@@H]2CC[C@H]1C[C@H](OC(=O)c1cccnc1)C2
The K of the first is 2.6-fold higher: 5.7 µM for the first, 2.2 µM for the second.

Compared with CN1[C@@H]2CCC[C@H]1C[C@H](OC(=O)/C=C/C(=O)O[C@@H]1C[C@H]3CCC[C@@H](C1)N3C)C2, CN1[C@@H]2CC[C@H]1C[C@@H](OC(=O)/C=C/C(=O)O[C@H]1C[C@H]3CC[C@@H](C1)N3C)C2 is 2.8-fold lower in K: 20.8 µM for the first, 7.5 µM for the second.

Compared with O=C(O[C@@H]1C[C@@H]2N[C@H](C1)[C@@H]1O[C@@H]12)[C@H](CO)c1ccccc1, O=C(OC1CC2CCC(C1)N2)c1c[nH]c2ccccc12 (stereo not drawn) [NORTROPISETRON] is 470-fold lower in K: 8 µM for the first, 0.017 µM for the second.

Compared with CN1[C@@H]2CC[C@H]1C[C@H](OC(=O)c1cccc(C(=O)O[C@H]3C[C@H]4CC[C@@H](C3)N4C)c1)C2, CN1[C@@H]2CC[C@H]1C[C@H](OC(=O)c1ccc(C(=O)O[C@H]3C[C@H]4CC[C@@H](C3)N4C)cc1)C2 is 120-fold higher in K: 0.197 µM for the first, 24.6 µM for the second.

Compared with CCN1[C@@H]2CC[C@H]1C[C@@H](OC(=O)CCC(=O)O[C@H]1C[C@H]3CC[C@@H](C1)N3CC)C2, O=C(O[C@@H]1C[C@H]2CC[C@@H](C1)N2)c1cccnc1 is lower in K: > 100 µM for the first, 0.082 µM for the second.

With O=C(O[C@H]1C[C@H]2CC[C@@H](C1)N2)C1c2ccccc2Oc2ccccc21 the K was 3.1 µM.

Biological target: not listed separately
Assay: (§1) Displacement of [3H]strychnine from Wistar rat glycine receptor in spinal cord membrane in presence of 10 uM glycine
Type: cell membranes
Method in brief: (§2)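 Rat spinal cord synaptic membrane [3H]strychnine (3 nM) binding in 50 mM Tris-HCl/200 mM KSCN, 0 °C, 35 min, with 10 μM glycine present during test-ligand displacement. Filtration on GF/B, scintillation counting. Nonspecific binding was defined by 2 mM glycine. IC50 and slope come from concentration-displacement curves; three experiments.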

In the case of O=C(OC1CC2CCC(C1)N2)c1c[nH]c2ccccc12 (stereo not drawn) [NORTROPISETRON], the IC50 is reported as 9.3 nM.

Organism: Rattus norvegicus
Assay: as §1
Type: cell membranes
Method in brief: as §2

O=C(OC1CC2CCC(C1)N2)c1c[nH]c2ccccc12 (stereo not drawn) [NORTROPISETRON] showed an Activity of 60%.
